This is an account of results in ChEMBL document CHEMBL1921794, “Synthesis and in vitro evaluation of analogues of avocado-produced toxin (+)-(R)-persin in human breast cancer cells” (Bioorg Med Chem, 2011).

For experiment [1], the system named is MCF7. The experiment is described as follows: Cytotoxicity against human MCF7 cells expressing ER, wild type p53, BimEL, BimL and BimS assessed as growth inhibition after 24 hrs by MTS assay. Conditions: MCF7, 24 h. Format: functional, cell-based. An outline of the steps:
(§1)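 ATCC breast cancer cells kept in RPMI-1640 with 5% FCS, insulin and glutamine under standard conditions. Cells in 96-well plates were treated in triplicate for 24 h with drug or vehicle. MTS viability was read as absorbance at 490 nm, expressed as a percentage of solvent controls, and IC50 was derived.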
Background: Tetrazolium assays rely on reduction of a dye to a coloured formazan, in cell work by metabolically active cells.

A further experiment deals with MDA-MB-468. Put plainly: Cytotoxicity against ER deficient human MDA-MB-468 cells expressing p53 mutant, BimEL, BimL and BimS assessed as growth inhibition after 24 hrs by MTS assay. The experiment is classed as functional, cell-based. Conditions: MDA-MB-468, 24 h. An outline of the steps: as §1
A further experiment relates to PC-3. Put plainly: Cytotoxicity against AR and BimS deficient human PC3 cells expressing p53 mutant, BimEL, BimL assessed as growth inhibition after 24 hrs by MTS assay. Format: functional, cell-based. Conditions: PC-3, 24 h. In short, it runs like this: (§2)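 Cell lines were obtained from ATCC, plated in 96-well plates, and exposed in triplicate to drug or vehicle for 24 h. Viability was measured by MTS absorbance at 490 nm, taken as a percentage of solvent-treated controls, and IC50 was derived.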

For another experiment, the system named is OVCAR-3. The experiment is described as follows: Cytotoxicity against BimEL, BimL and BimS deficient human OVCAR3 cells expressing p53 mutant assessed as growth inhibition after 24 hrs by MTS assay. Format: functional, cell-based. Conditions: OVCAR-3, 24 h. An outline of the steps: as §2
The next experiment has as its system MDA-MB-157. Put plainly: Cytotoxicity against ER, BimL and BimS deficient human MDA-MB-157 cells expressing p53 mutant, BimEL assessed as growth inhibition after 24 hrs by MTS assay. The experiment is classed as functional, cell-based. Conditions: MDA-MB-157, 24 h. An outline of the steps:
as §1

For the next experiment, the system named is Hs-578T. The experiment is described as follows: Cytotoxicity against ER, BimEL, BimL and BimS deficient human Hs578T cells expressing p53 mutant assessed as growth inhibition after 24 hrs by MTS assay. Format: functional, cell-based. An outline of the steps: as §1
In another experiment the test system is T47D. Put plainly: Cytotoxicity against BimL, BimS deficient human T47D cells expressing ER, p53 mutant, BimEL assessed as growth inhibition after 24 hrs by MTS assay. The experiment is classed as functional, cell-based. An outline of the steps:
as §1

Another experiment concerns MDA-MB-231. Put plainly: Cytotoxicity against ER, BimEL, BimL and BimS deficient human MDA-MB-231 cells expressing p53 mutant assessed as growth inhibition after 24 hrs by MTS assay. Format: functional, cell-based. Conditions: MDA-MB-231, 24 h. In short, it runs like this: as §1
The next experiment relates to LNCaP. Put plainly: Cytotoxicity against human LNCAP cells expressing AR, wild type p53, BimEL, BimL and BimS assessed as growth inhibition after 24 hrs by MTS assay. Format: functional, cell-based. In short, it runs like this: as §2
For experiment [2], the system named is MCF7. Put plainly: Cytotoxicity against human MCF7 cells expressing ER assessed as growth inhibition after 24 hrs by MTS assay. Format: functional, cell-based. Conditions: MCF7, 24 h. An outline of the steps:
as §1

In another experiment the test system is SK-BR-3. The experiment is described as follows: Cytotoxicity against ER deficient human SKBR3 cells expressing p53 mutant, BimEL, BimL and BimS assessed as growth inhibition after 24 hrs by MTS assay. Format: functional, cell-based. Conditions: SK-BR-3, 24 h. In short, it runs like this:
as §1

The test system of the next experiment is MCF-10A. The experiment is described as follows: Cytotoxicity against ER, BimL and BimS deficient human MCF10A cells expressing wild type p53, BimEL assessed as growth inhibition after 24 hrs by MTS assay. Format: cell-based. In short, it runs like this:
as §2

The next experiment deals with IGROV-1. Put plainly: Cytotoxicity against human IGROV1 cells expressing p53 mutant, BimEL, BimL and BimS assessed as growth inhibition after 24 hrs by MTS assay. Format: functional, cell-based. Conditions: IGROV-1, 24 h. An outline of the steps:
as §2

In the case of `CCCCCCCCCCCCCCCCCC(=O)C[C@@H](O)COC(C)=O`, the IC50 (commonly the concentration needed to halve the response being measured) in the experiment on MCF7 [1] was 18.2 µM; in the experiment with MDA-MB-468, above 39 µM; in the experiment on PC-3, above 39 µM; with OVCAR-3, above 39 µM; with MDA-MB-157, above 39 µM; with Hs-578T, above 39 µM. The concentration for half-maximal inhibition (IC50) in the experiment on T47D was 20.7 µM; in the experiment with MDA-MB-231, above 39 µM; in the experiment on LNCaP, above 39 µM; with MCF7 [2], 17.1 µM; in the experiment on SK-BR-3, above 39 µM; in the experiment on MCF-10A it was above 39 µM. Also, the IC50 with IGROV-1 is above 39 µM.
`CCCCCCC(=O)C[C@@H](O)COC(C)=O`: the IC50 in the experiment on MCF7 [2] is above 65 µM.
On the same count and under the same terms, the same measure for `CCCCC/C=C\C/C=C\CCCCCCCC(=O)C[C@@H](O)COC(=O)c1ccccc1`: 27 µM; for `CCCCC/C=C\C/C=C\CCCCCCCC(=O)C[C@H](COC(=O)c1ccccc1)OC(=O)c1ccccc1`: above 27 µM.
The same measure, in the same setting: the same measure for `CCCCC/C=C\C/C=C\CCCCCCCC(=O)C[C@@H](O)COC(=O)c1ccc(Br)cc1`: 23.8 µM; for `CCCCC/C=C\C/C=C\CCCCCCCC(=O)C[C@H](COC(=O)c1ccc(Br)cc1)OC(=O)c1ccc(Br)cc1`: above 21 µM; for `CCCCC/C=C\C/C=C\CCCCCCCC(=O)/C=C/COC(=O)c1ccc([N+](=O)[O-])cc1`: above 32 µM.
`CCCCC/C=C\C/C=C\CCCCCCCC(=O)C[C@H](COC(=O)c1ccc([N+](=O)[O-])cc1)OC(=O)c1ccc([N+](=O)[O-])cc1`: the IC50 in the experiment on MCF7 [2] was above 24 µM.
Same read-out and setting: the same measure for `CCCCC/C=C\C/C=C\CCCCCCCC(=O)C[C@@H](O)COC(=O)c1ccncc1`: 20.1 µM.
On the same count and under the same terms, the same measure for `CCCCCCCCCCCCCCCCCC(=O)C(C)(C)[C@@H](O)COC(C)=O`: 29 µM.
Consider `CCCCC/C=C\C/C=C\CCCCCCCC(=O)C[C@@H](O)COC(C)=O`, for which the IC50 stood at 15.1 µM with MCF7 [1]; 25 µM in the experiment with MDA-MB-468; 30 µM in the experiment with PC-3; 27.9 µM in the experiment with OVCAR-3; 12.8 µM in the experiment on MDA-MB-157; 32.1 µM in the experiment on Hs-578T. Besides, the IC50 in the experiment on T47D is 30.3 µM; in the experiment with MDA-MB-231, above 39 µM; with LNCaP, 22 µM; with MCF7 [2], 15.1 µM; with SK-BR-3, 19.7 µM; in the experiment with MCF-10A it was above 39 µM. The IC50 in the experiment with IGROV-1 came to 15.6 µM.
